Reference: publication PMC9283305 (Nitric oxide : biology and chemistry, 2022)
Where two headings read alike, the source gives them in different places.

B1: H81A: human cytoglobin distal histidine His81(E7) to Ala mutant (protein, UniProt Q8WWM9 1-190, looked up, variant H81A)
Cytoglobin: MEKVPGEMEIERRERSEELSEAERKAVQAMWARLYANCEDVGVAILVRFFVNFPSAKQYFSQFKHMEDPLEMERSPQLRKAACRVMGALNTVVENLHDPDKVSSVLALVGKAHALKHKVEPVYFKILSGVILEVVAEEFASDFPPETQRAWAKLRGLIYSHVTAAYKEVGWVQQVPNATTPPATLPSSGP
B2: H81W: human cytoglobin distal histidine His81(E7) to Trp mutant (protein, UniProt Q8WWM9 1-190, looked up, variant H81W)
Cytoglobin: MEKVPGEMEIERRERSEELSEAERKAVQAMWARLYANCEDVGVAILVRFFVNFPSAKQYFSQFKHMEDPLEMERSPQLRKWACRVMGALNTVVENLHDPDKVSSVLALVGKAHALKHKVEPVYFKILSGVILEVVAEEFASDFPPETQRAWAKLRGLIYSHVTAAYKEVGWVQQVPNATTPPATLPSSGP
B3: T91D: human cytoglobin mutant Thr91 to Asp (protein, UniProt Q8WWM9 1-190, looked up, variant T91D)
Cytoglobin: MEKVPGEMEIERRERSEELSEAERKAVQAMWARLYANCEDVGVAILVRFFVNFPSAKQYFSQFKHMEDPLEMERSPQLRKHACRVMGALNDVVENLHDPDKVSSVLALVGKAHALKHKVEPVYFKILSGVILEVVAEEFASDFPPETQRAWAKLRGLIYSHVTAAYKEVGWVQQVPNATTPPATLPSSGP
B4: V105Y: human cytoglobin hydrophobic surface patch mutant Val105 to Tyr (protein, UniProt Q8WWM9 1-190, looked up, variant V105Y)
Cytoglobin: MEKVPGEMEIERRERSEELSEAERKAVQAMWARLYANCEDVGVAILVRFFVNFPSAKQYFSQFKHMEDPLEMERSPQLRKHACRVMGALNTVVENLHDPDKVSSYLALVGKAHALKHKVEPVYFKILSGVILEVVAEEFASDFPPETQRAWAKLRGLIYSHVTAAYKEVGWVQQVPNATTPPATLPSSGP
B5: K116E: human cytoglobin surface mutant Lys116 to Glu (protein, UniProt Q8WWM9 1-190, looked up, variant K116E)
Cytoglobin: MEKVPGEMEIERRERSEELSEAERKAVQAMWARLYANCEDVGVAILVRFFVNFPSAKQYFSQFKHMEDPLEMERSPQLRKHACRVMGALNTVVENLHDPDKVSSVLALVGKAHALEHKVEPVYFKILSGVILEVVAEEFASDFPPETQRAWAKLRGLIYSHVTAAYKEVGWVQQVPNATTPPATLPSSGP
B6: L108Q: human cytoglobin hydrophobic surface patch mutant Leu108 to Gln (protein, UniProt Q8WWM9 1-190, looked up, variant L108Q)
Cytoglobin: MEKVPGEMEIERRERSEELSEAERKAVQAMWARLYANCEDVGVAILVRFFVNFPSAKQYFSQFKHMEDPLEMERSPQLRKHACRVMGALNTVVENLHDPDKVSSVLAQVGKAHALKHKVEPVYFKILSGVILEVVAEEFASDFPPETQRAWAKLRGLIYSHVTAAYKEVGWVQQVPNATTPPATLPSSGP
B7: R84E: human cytoglobin surface mutant Arg84 to Glu (protein, UniProt Q8WWM9 1-190, looked up, variant R84E)
Cytoglobin: MEKVPGEMEIERRERSEELSEAERKAVQAMWARLYANCEDVGVAILVRFFVNFPSAKQYFSQFKHMEDPLEMERSPQLRKHACEVMGALNTVVENLHDPDKVSSVLALVGKAHALKHKVEPVYFKILSGVILEVVAEEFASDFPPETQRAWAKLRGLIYSHVTAAYKEVGWVQQVPNATTPPATLPSSGP
B8: H81Q: human cytoglobin distal histidine His81(E7) to Gln mutant (protein, UniProt Q8WWM9 1-190, looked up, variant H81Q)
Cytoglobin: MEKVPGEMEIERRERSEELSEAERKAVQAMWARLYANCEDVGVAILVRFFVNFPSAKQYFSQFKHMEDPLEMERSPQLRKQACRVMGALNTVVENLHDPDKVSSVLALVGKAHALKHKVEPVYFKILSGVILEVVAEEFASDFPPETQRAWAKLRGLIYSHVTAAYKEVGWVQQVPNATTPPATLPSSGP
B9: H81L: human cytoglobin distal histidine His81(E7) to Leu mutant (protein, UniProt Q8WWM9 1-190, looked up, variant H81L)
Cytoglobin: MEKVPGEMEIERRERSEELSEAERKAVQAMWARLYANCEDVGVAILVRFFVNFPSAKQYFSQFKHMEDPLEMERSPQLRKLACRVMGALNTVVENLHDPDKVSSVLALVGKAHALKHKVEPVYFKILSGVILEVVAEEFASDFPPETQRAWAKLRGLIYSHVTAAYKEVGWVQQVPNATTPPATLPSSGP
B10: zebrafish Cygb1: zebrafish cytoglobin 1, a five-coordinate native globin (protein, UniProt Q8UUR3 1-174, looked up)
Cytoglobin-1: MEGDGGVQLTQSPDSLTEEDVCVIQDTWKPVYAERDNAGVAVLVRFFTNFPSAKQYFEHFRELQDPAEMQQNAQLKEHGQRVLNALNTLVENLRDADKLNTIFNQMGKSHALRHKVDPVYFKILAGVILEVLVEAFPQCFSPAEVQSSWSKLMGILYWQMNRVYAEVGWENSKK
B11: Neuroglobin Wild-type: wild-type human neuroglobin (protein, UniProt Q9NPG2 1-151, looked up)
Neuroglobin: MERPEPELIRQSWRAVSRSPLEHGTVLFARLFALEPDLLPLFQYNCRQFSSPEDCLSSPEFLDHIRKVMLVIDAAVTNVEDLSSLEEYLASLGRKHRAVGVKLSSFSTVGESLLYMLEKCLGPAFTPATRAAWSQLYGAVVQAMSRGWDGE
B12: Neuroglobin H64A: human neuroglobin distal histidine His64(E7) to Ala mutant (protein, UniProt Q9NPG2 1-151, looked up, variant H64A)
Neuroglobin: MERPEPELIRQSWRAVSRSPLEHGTVLFARLFALEPDLLPLFQYNCRQFSSPEDCLSSPEFLDAIRKVMLVIDAAVTNVEDLSSLEEYLASLGRKHRAVGVKLSSFSTVGESLLYMLEKCLGPAFTPATRAAWSQLYGAVVQAMSRGWDGE
B13: Neuroglobin H64W: human neuroglobin distal histidine His64(E7) to Trp mutant (protein, UniProt Q9NPG2 1-151, looked up, variant H64W)
Neuroglobin: MERPEPELIRQSWRAVSRSPLEHGTVLFARLFALEPDLLPLFQYNCRQFSSPEDCLSSPEFLDWIRKVMLVIDAAVTNVEDLSSLEEYLASLGRKHRAVGVKLSSFSTVGESLLYMLEKCLGPAFTPATRAAWSQLYGAVVQAMSRGWDGE
B14: Neuroglobin H64Q: human neuroglobin distal histidine His64(E7) to Gln mutant (protein, UniProt Q9NPG2 1-151, looked up, variant H64Q)
Neuroglobin: MERPEPELIRQSWRAVSRSPLEHGTVLFARLFALEPDLLPLFQYNCRQFSSPEDCLSSPEFLDQIRKVMLVIDAAVTNVEDLSSLEEYLASLGRKHRAVGVKLSSFSTVGESLLYMLEKCLGPAFTPATRAAWSQLYGAVVQAMSRGWDGE
B15: Neuroglobin H64L: His-tagged neuroglobin distal histidine His64(E7) to Leu mutant (protein, UniProt Q9NPG2 1-151, looked up, variant H64L)
Neuroglobin: MERPEPELIRQSWRAVSRSPLEHGTVLFARLFALEPDLLPLFQYNCRQFSSPEDCLSSPEFLDLIRKVMLVIDAAVTNVEDLSSLEEYLASLGRKHRAVGVKLSSFSTVGESLLYMLEKCLGPAFTPATRAAWSQLYGAVVQAMSRGWDGE

Key:
[1] = Nitrite reduction to NO by ferrous globins in the presence of excess dithionite; type: biochemical, human; details: for Nitrite reductase reaction rate constant: 37°C, 100 mM sodium phosphate, pH 7.4, excess dithionite
Summary of the method: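 Ran in 100 mM sodium phosphate, pH 7.4, 37 °C, with 2.5 mM dithionite to keep heme ferrous and remove O2. Globin (2–10 μM) was mixed with nitrite, typically 1–10 mM, or 250 μM–2 mM for distal-His mutants. Spectra were read over 350–700 nm and fit single-exponential; rate constants came from the nitrite series. At least triplicate, with ≥2 protein batches; mean ± SD.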

[2] = Autoxidation of the ferrous-dioxygen; type: biochemical, human
Summary of the method: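 Human Cygb WT and mutants were His-tagged, expressed in SoluBL21 cells and purified on Ni-NTA. Fe(II)-O2 was formed by excess dithionite reduction, then G25 gel filtration in aerobic buffer, mixed with prewarmed buffer at 37 °C and followed spectrally for 30–60 min. For two surface mutants, deoxy protein was made in a glovebox, desalted anaerobically and mixed 4:1 with O2-saturated buffer; read at 1 spectrum/s for 1000 s. At least triplicate; mean ± SD.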

Oleic acid = type: binding, human
Summary of the method: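 Oleate was titrated into ferric distal-His mutant globins with imidazole present: 250 μM, or a series of imidazole levels. Difference spectra were taken by subtracting the initial spectrum. The absorbance difference at the wavelength of largest change was fit against oleate concentration to give an apparent KD. Buffer was 100 mM sodium phosphate, pH 7.4, 25 °C.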

[3] = cited from earlier work
[4] = 37°C, 100 mM sodium phosphate, pH 7.4; cited from earlier work
[5] = 37°C, 100 mM sodium phosphate, pH 7.4; cited from earlier work; remark: listed apart in the source
[6] = 37°C, 100 mM sodium phosphate, pH 7.4
[7] = 37°C, 100 mM sodium phosphate, pH 7.4, decay fit to a two-exponential equation

Molecule	Nitrite reductase reaction rate constant [1]	Autoxidation rate [2, 6]	further results
B1	1100 ± 100 M⁻¹ s⁻¹	0.094 ± 0.038 min⁻¹	Nitrite reductase reaction rate constant ([1]; listed as His81Ala): up to 1100 M^−1s^−1; Fold increase in nitrite reduction rate constant versus Cygb WT [1]: up to 1000 fold
B2	10.7 ± 2.1 M⁻¹ s⁻¹	0.135 ± 0.034 min⁻¹	–
B3	1.24 ± 0.18 M⁻¹ s⁻¹	0.062 ± 0.005 min⁻¹	–
B4	3.76 ± 0.85 M⁻¹ s⁻¹	0.107 ± 0.018 min⁻¹	Fold increase in nitrite reduction rate constant versus Cygb WT [1]: 3 fold
B5	0.65 ± 0.14 M⁻¹ s⁻¹	0.366 ± 0.057 min⁻¹	–
B6	0.66 ± 0.18 M⁻¹ s⁻¹	0.116 ± 0.051 min⁻¹	–
B7	0.90 ± 0.30 M⁻¹ s⁻¹	–	Autoxidation rate constant for the fast phase [2, 7]: 2.362 ± 0.359^c min^−1; Autoxidation rate constant for the slower phase [2, 7]: 0.303 ± 0.037 min⁻¹; Share of the autoxidation decay accounted for by the fast phase ([2]; 37°C, 100 mM sodium phosphate, pH 7.4, two-exponential fit): 73 ± 12%; Fold increase in autoxidation rate constant as compared to WT ([2]; versus WT cytoglobin): roughly 10 fold
B8	210 ± 44 M⁻¹ s⁻¹	0.019 ± 0.005 min⁻¹	Change of oleic acid binding (apparent KD) in the presence of imidazole (Oleic acid; several saturating concentrations of imidazole (Figure 5)): slight upwards trend
B9	76 ± 16 M⁻¹ s⁻¹	0.314 ± 0.043 min⁻¹	Nitrite reduction rate relative to Ngb H64L ([1]; relative to the Ngb H64L rate): about 25%; Fold increase in oleic acid KD versus WT (Oleic acid; versus Cygb WT): 4 fold
B10	–	–	Lipid binding [3]: do not show appreciable lipid binding
B11	–	–	Nitrite reductase reaction rate constant [4]: 0.52 ± 0.19^d M^−1s^−1; Autoxidation rate [5]: 0.23 ± 0.03^b min^−1
B12	–	–	Nitrite reductase reaction rate constant [4]: 1120 ± 140^d M^−1s^−1; Autoxidation rate [5]: 0.066 ± 0.005^b min^−1
B13	–	–	Nitrite reductase reaction rate constant [4]: 7.6 ± 1.3^d M^−1s^−1; Autoxidation rate [5]: 0.076 ± 0.006^b min^−1
B14	–	–	Nitrite reductase reaction rate constant [4]: 387 ± 21^d M^−1s^−1; Autoxidation rate [5]: 0.010 ± 0.002^b min^−1
B15	302 ± 55 M⁻¹ s⁻¹	0.010 ± 0.004 min⁻¹	–
